Screens as filed in PubChem.
ABCB1 block = human ABCB1 inhibition, ABCG2 as counter-screen; P08183; CCRF-Adr cells, JC-1 efflux, flow cytometry; inhibition, % at 6.6 µM; 190,000 tested, 0.067% active; AID 1326; in the data active = inhibition above about 40%;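 note: higher value means more JC-1 retained so stronger ABCB1 efflux block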
MEKK3 PB1 HTS = modulators (inhibitors or enhancers) of MEK5 binding to human MEKK3 PB1 domain; 290,000 tested, 1.4% active; bead-based flow cytometry, Alexa488-MEK5 binding to MEKK3; actives lie on both sides; 0 = blocked by unlabeled MEK5, 100 = vehicle; binding response (% of control), % at 10 µM; Q99759; AID 1529;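 active = binding response more than 3 SD above or below the average of its plate-row segment, actives on both sides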;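 note: Alexa488 bead fluorescence after subtracting the streptavidin-only scavenger bead signal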
Target sequence (Q99759 whole entry, looked up, the tested form may be a part): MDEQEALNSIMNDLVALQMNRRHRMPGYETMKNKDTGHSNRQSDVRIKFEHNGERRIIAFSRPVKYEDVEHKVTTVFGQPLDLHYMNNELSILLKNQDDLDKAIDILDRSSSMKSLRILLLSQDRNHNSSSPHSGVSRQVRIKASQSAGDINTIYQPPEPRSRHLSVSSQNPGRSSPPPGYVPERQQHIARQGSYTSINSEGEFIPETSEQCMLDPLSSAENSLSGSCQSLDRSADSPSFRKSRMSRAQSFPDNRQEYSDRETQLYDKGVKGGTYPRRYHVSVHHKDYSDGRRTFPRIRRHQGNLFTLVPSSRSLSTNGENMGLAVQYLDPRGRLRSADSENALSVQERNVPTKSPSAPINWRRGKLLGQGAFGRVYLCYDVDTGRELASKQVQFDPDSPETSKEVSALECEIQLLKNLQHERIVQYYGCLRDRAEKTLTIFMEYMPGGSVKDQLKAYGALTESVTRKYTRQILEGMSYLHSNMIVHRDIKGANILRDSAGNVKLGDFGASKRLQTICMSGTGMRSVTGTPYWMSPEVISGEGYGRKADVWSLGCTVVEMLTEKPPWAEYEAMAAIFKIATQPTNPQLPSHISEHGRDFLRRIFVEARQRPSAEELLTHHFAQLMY
Efflux pump inh = inhibitors of Candida antifungal efflux pumps expressed in yeast. S. cerevisiae Candida pump triplex, Nile Red efflux. inhibition, % at 10 µM. 330,000 tested, 0.44% active. AID 485275;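 active = plate passing quality check with inhibition over a set limit, or well fluorescence over plate mean plus 4 SD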;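 note: Nile Red retained in pooled yeast measured as flow cytometry median fluorescence; higher means more Nile Red kept so more efflux inhibition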
MEKK2 WT-MEK5 = raises or lowers MEK5 binding to wildtype human MEKK2 PB1 domain | Q9Y2U5 | bead flow cytometry, Alexa488-MEK5 binding to MEKK2 WT; actives lie on both sides | binding response (% of control), % at 10 µM | 290,000 tested, 1.1% active | AID 1531; in the data active = binding response below about 67% or above about 130%
MEKK2 mut-MEK5 = signal of MEK5 binding to mutant human MEKK2 PB1 domain | bead flow cytometry, Alexa488-MEK5 binding to MEKK2 mutant | 290,000 tested, 0.35% active | percent response, % at 10 µM; in the data active = percent response above about 24%, passing the limit was not always enough
ABCG2 inh = inhibitors of human ABCG2 transporter, ABCB1 counter-screen. Q9UNQ0. IgMXP3 cells, JC-1 efflux, flow cytometry. inhibition, % at 6.6 µM. 190,000 tested, 0.1% active;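 active = inhibition above 80%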
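System: two drug-resistant human cell lines, ABCG2 and ABCB1; controls: nicardipine high and DMSO low controls; times: 10 min exposure at 25 °C with rotation, no wash; detection: flow cytometry of retained JC-1 fluorescence; read-out basis: percent efflux inhibition, scaled nicardipine 100% to DMSO 0%; doses: one concentration, 6.6 µM final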
Cmpd fluor yeast = flagged as fluorescent in efflux inhibitor counter-screen | S. cerevisiae AD/pABC3, compound fluorescence, flow cytometry | 1,700 tested, 4% active | AID 588517 | fluorescence ratio to DMSO, % at 10 µM | shares compounds with Efflux pump inh;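 active = fluorescence ratio to DMSO above its plate's cutoff, the plate mean ratio plus 5 SD, cut at about 210% in these data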;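 note: unstained yeast with no Nile Red so the signal is compound autofluorescence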
CaMdr1 efflux inh = Candida Mdr1 efflux pump inhibition; shares compounds with Efflux pump inh; S. cerevisiae AD/CaMDR1, Nile Red efflux, flow cytometry; inhibition, % at 10 µM; 1,700 tested, 1% active; AID 588518; in the data active = inhibition above about 26%;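 note: higher means more Nile Red retained so more efflux inhibition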
Cdr2 pump inh = inhibitors of Candida albicans Cdr2 efflux pump. Nile Red retention ratio vs DMSO, % at 10 µM. 1,700 tested, 4% active. S. cerevisiae AD/CaCDR2, Nile Red retention, flow cytometry. shares compounds with Efflux pump inh. AID 588520; in the data active = Nile Red retention ratio vs DMSO above about 190%;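 note: higher ratio means more blocking of Cdr2 efflux of the dye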
Cdr1 pump inh = Candida Cdr1 efflux pump inhibition | S. cerevisiae AD/CaCDR1, Nile Red efflux, flow cytometry | 1,700 tested, 1% active | AID 588522 | inhibition, % at 10 µM | shares compounds with Efflux pump inh;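 active = inhibition above the screen-wide mean plus twice its standard deviation, cut at about 32% in these data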
A number is an active result; – = inactive; · = no result given. Rows were chosen to be rich in hits. Some 2.5% of all compounds tested hit in one or more screens of this group.

SMILES	ABCB1 block	MEKK3 PB1 HTS	Efflux pump inh	MEKK2 WT-MEK5	MEKK2 mut-MEK5	ABCG2 inh	Cmpd fluor yeast	CaMdr1 efflux inh	Cdr2 pump inh	Cdr1 pump inh
CC(C)=C1C2CCC1C1C(=O)N(c3nc(-c4ccc(C(C)C)cc4)c(C)s3)C(=O)C21 (centres undefined)	–	–	0.4	–	–	–	–	–	–	–
COc1cc(C(=O)N2CCN(c3cccc(C)c3C)CC2)cc(OC)c1OC	–	–	–	–	–	–	·	·	·	·
C[C@@]12C(=O)Nc3cc(F)c(F)cc3C(=O)N1[C@H]1c3cc(Cl)ccc3OC[C@@H]1[C@@H]2c1ccccc1	·	·	–	·	·	·	–	–	–	–
CCCCC(CC)CN=C(N)NC(N)=NCCCCCCN=C(N)NC(N)=NCC(CC)CCCC (centres undefined)	·	·	2.2	·	·	·	–	–	–	–
O=C(Nc1nccs1)c1ccc(COc2c(F)c(F)cc(F)c2F)cc1	·	–	–	–	–	·	·	·	·	·
COc1cc2c(cc1OC)C1(Nc3c-2c(C)nn3-c2ccccc2)C(=O)Nc2ccccc21 (centres undefined)	–	·	–	·	·	–	·	·	·	·
CCCCNC(=O)OCC(CC)NC(=O)OC(C)C (centres undefined)	–	–	1.9	–	–	–	–	–	–	–
CN1CCCN(C(=O)CSc2ccccc2)CC1	·	–	–	–	–	·	·	·	·	·
Cc1ccc(-n2c(=O)[nH]c3c(C(N)=O)nc(-c4ccc(C)o4)nc32)cc1	–	·	–	·	·	–	–	–	–	–
CCc1cc(C(=O)c2ccc(C)cc2)c(NC(=O)CCl)s1	–	–	–	–	–	–	·	·	·	·
CCOC(=O)CC(=O)c1cc(OC)c(OC)c(OC)c1	–	–	0.8	–	–	–	–	–	–	–
NC(=O)c1ccc(SCC(=O)OCC(=O)N2CCN(C(=O)c3ccco3)CC2)c([N+](=O)[O-])c1	·	·	–	·	·	·	·	·	·	·
CCCc1[nH]n(-c2ccc([N+](=O)[O-])cc2)c(=O)c1C=NCCc1c[nH]c2ccccc12	–	–	–	–	–	–	·	·	·	·
CCOC(=O)c1c(C)[nH]c(=S)c(C#N)c1-c1ccc(Cl)cc1	–	–	–	–	–	–	·	·	·	·
O=C(CN1C(=O)CCSc2ccccc21)Nc1ccc2c(c1)OCO2	–	–	–	–	–	–	–	–	–	–
Cc1ccccc1OCC(=O)NCCc1nc2ccccc2[nH]1	–	–	15	–	–	–	–	–	–	–
Cc1nnc(N/N=C/c2cc([N+](=O)[O-])c(N3CCC(C)CC3)cc2N2CCC(C)CC2)n1N	–	–	7.2	–	–	–	–	–	–	–
COc1ccc(-c2nn(-c3ccccc3)cc2C(=O)OCC(=O)c2ccc(C)c([N+](=O)[O-])c2)cc1	–	–	–	–	–	–	·	·	·	·
COc1cc(NC(=O)COC(=O)CNS(=O)(=O)c2ccc(F)c(F)c2F)cc(OC)c1	–	–	–	–	–	–	·	·	·	·
O=C(CN1CCN(c2ncc(C(F)(F)F)cc2Cl)CC1)N1CCN(c2ncc(C(F)(F)F)cc2Cl)CC1	–	–	0.8	–	–	–	–	–	–	–
COc1cccc(NC(=O)CSc2nnc(Cc3cccs3)n2-c2ccc(C)cc2)c1	–	–	–	–	–	–	–	–	–	–
COCCn1c(SCc2ccc(F)cc2)nc2ccccc2c1=O	·	–	–	–	–	·	·	·	·	·
Cc1ccc(NC(=O)C2CCN(S(=O)(=O)c3ccc4c(c3)CCCC(=O)N4)CC2)c(Br)c1	·	–	–	–	–	·	·	·	·	·
COc1ccc(/C=C/c2ccc3ccccc3[n+]2C)cc1OC	·	–	1.1	–	–	·	–	–	–	–
Cc1c(C(=O)Nc2ccc3nc(N4CCOCC4)sc3c2)oc2ccccc12	·	·	0.8	·	·	·	–	–	–	–
SMILES	ABCB1 block	MEKK3 PB1 HTS	Efflux pump inh	MEKK2 WT-MEK5	MEKK2 mut-MEK5	ABCG2 inh	Cmpd fluor yeast	CaMdr1 efflux inh	Cdr2 pump inh	Cdr1 pump inh
Cc1cccc(N2CCN(C(=O)c3ccc(NS(=O)(=O)c4c(C)noc4C)cc3)CC2)c1C	–	–	0.5	–	–	–	–	–	–	–
CCCCC1(C(=O)OCC)CC(CSC(=N)N)OC1=O (centres undefined)	–	–	0.6	–	–	–	–	–	–	–
COc1ccccc1NC(=O)CNc1ccc(F)c(Cl)c1	–	–	14	–	–	–	–	–	–	–
O=C(C[n+]1ccccc1)N/N=C/c1ccccc1Cl	·	·	–	·	·	·	·	·	·	·
C=CCn1c(SCC(=O)Nc2ccc(C(=O)OCC)cc2)nnc1-c1sc(N)nc1C	–	–	–	–	–	–	·	·	·	·
C=CCn1c(SCc2ccc(C(=O)OC)cc2)nnc1-c1sc(N)nc1C	–	–	15	–	–	–	–	–	–	–
COc1ccc2nccc(/C=C/c3ccnc4ccc(OC)cc34)c2c1	·	–	0.7	–	–	·	–	–	–	–
CCOc1cccc(N2C(=O)CC(NNC(=O)c3ccc(Br)o3)C2=O)c1 (centres undefined)	·	–	–	–	–	·	·	·	·	·
Cc1ccc(C(=O)NCC(=O)OCCCOC(=O)CNC(=O)c2ccc(C)c(C)c2)cc1C	·	·	–	·	·	·	·	·	·	·
COc1ccccc1NC(=O)c1c(N=Cc2c(O)ccc3ccccc23)cnn1C	·	–	0.4	–	–	·	–	–	–	–
COc1cc(C(=O)N2CCN(c3cc(Cl)ccc3Cl)CC2)cc(OC)c1OC	–	–	0.6	–	–	–	–	–	–	–
c1ccc(-c2cc(N3CCOCC3)nc(-c3ccccc3)n2)cc1	–	–	–	–	–	–	·	·	·	·
O=C(O)CC(C(=O)O)N1C(=O)/C(=C/C=C/c2ccco2)SC1=S (centres undefined)	·	–	–	–	–	·	·	·	·	·
COc1cccc(NC(=O)C/C(C)=N/NC(=O)c2ccccc2Cl)c1	·	–	0.8	–	–	·	–	–	–	–
C[C@@]12C(=O)Nc3ccc(Cl)cc3C(=O)N1[C@H]1c3cc(Cl)ccc3OC[C@@H]1[C@@H]2c1ccccc1	·	·	–	·	·	·	–	–	–	–
CC(C)c1ccccc1-n1c(SCc2cc(=O)oc3ccc4ccccc4c23)nnc1-c1cccnc1	–	–	15.2	–	–	–	–	–	–	–
O=C(Nc1ccc(CN2CCOCC2)cc1)c1ccc(Br)o1	·	–	1.7	–	–	·	–	–	–	–
CC(C)CC(=O)NC(=S)Nc1ccc(N2CCCC2)c(Cl)c1	·	–	–	–	–	·	·	·	·	·
Cn1c(N)c(C(=O)COC(=O)c2ccccn2)c(=O)n(C)c1=O	–	–	1.7	–	–	–	–	–	–	–
COc1ccc(OC)c(-c2nc(C(N)=O)c3[nH]c(=O)n(-c4ccc(F)cc4)c3n2)c1	–	–	–	–	–	–	–	–	–	–
CC1=NNC(=O)C1CCC(=O)N/N=C/c1ccc(Cl)cc1Cl (centres undefined)	·	–	–	–	–	·	·	·	·	·
CC1C(=O)N2CCCc3cc(S(=O)(=O)N4CCCCC4)cc1c32 (centres undefined)	·	·	0.7	·	·	·	–	–	–	–
